Laboratory results published in ChEMBL document CHEMBL1156540, “Remarkable DNA binding affinity and potential anticancer activity of pyrrolo[2,1-c][1,4]benzodiazepine-naphthalimide conjugates linked through piperazine side-armed alkane spacers” (Bioorg Med Chem, 2008).

Key:
PC-3 = assay: Cytotoxicity against human PC3 cells by SRB assay; format: functional, cell-based
Outline: (§1)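 Human tumour lines given dose–response treatment, with growth or viability estimated by sulforhodamine B protein staining. IC50 is the dose giving 50% growth inhibition versus untreated controls, read from IC50 graphs. Triplicate wells; each experiment repeated three times.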

HOP-62 = assay: Cytotoxicity against human Hop62 cells by SRB assay; format: functional, cell-based; outline: as §1
COLO 205 = assay: Cytotoxicity against human Colo205 cells by SRB assay; format: functional, cell-based; outline: as §1
MCF7 = assay: Cytotoxicity against human MCF7 cells by SRB assay; format: functional, cell-based; outline: as §1
SiHa = assay: Cytotoxicity against human SiHa cells by SRB assay; format: functional, cell-based; outline: as §1
DNA = assay: Binding affinity to calf thymus DNA assessed as helix melting temperature at 20 uM after 18 hrs by thermal denaturation assay; format: nucleic-acid assay; details: Bos taurus
Outline: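 Calf thymus duplex DNA (100 µM in phosphate) with ligand at 20 µM (1:5 ligand/DNA molar ratio), added from concentrated DMSO stock into 10 mM sodium phosphate, 1 mM EDTA, pH 7.00. Incubated at 37 °C before melting. Absorbance followed at 260 nm while heating 1 °C/min over 40–95 °C. Tm taken from maxima of d(A260)/dT derivative plots; ΔTm relative to DNA alone.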

A2780 = assay: Cytotoxicity against human A2780 cells by SRB assay; format: functional, cell-based; outline: as §1
ZR-75-1 = assay: Cytotoxicity against human ZR751 cells by SRB assay; format: functional, cell-based; outline: as §1

| Structure (SMILES) | IC50 (PC-3) [nM] | IC50 (HOP-62) [nM] | IC50 (COLO 205) [nM] | IC50 (MCF7) [nM] | IC50 (SiHa) [nM] | ΔTm (DNA) [°C] | IC50 (A2780) [nM] | IC50 (ZR-75-1) [nM] |
| --- | --- | --- | --- | --- | --- | --- | --- | --- |
| COc1cc2c(cc1OCCCN1CCN(CCN3C(=O)c4cccc5cccc(c45)C3=O)CC1)N=C[C@@H]1CCCN1C2=O | 500 | < 1000 | 500 | 500 | 700 | 26.5 | 500 | < 1000 |
| COc1cc2c(cc1OCCN1CCN(CCN3C(=O)c4cccc5cccc(c45)C3=O)CC1)N=C[C@@H]1CCCN1C2=O | 800 | 1200 | 1600 | 1400 | 1000 | 22.7 | 500 | < 1000 |
| COc1cccc2c1C(=O)c1c(O)c3c(c(O)c1C2=O)C[C@@](O)(C(=O)CO)C[C@@H]3O[C@H]1C[C@H](N)[C@H](O)[C@H](C)O1 [DOXORUBICIN] |  |  |  | 500 |  |  |  |  |
| COc1cc2c(cc1OCCCOc1cc3c(cc1OC)C(=O)N1CCC[C@H]1C=N3)N=C[C@@H]1CCCN1C2=O |  |  |  |  |  | 15.1 |  |  |
| COc1cc2c(cc1OCCCCN1CCN(CCN3C(=O)c4cccc5cccc(c45)C3=O)CC1)N=C[C@@H]1CCCN1C2=O | 500 | < 1000 | 500 | 500 | 800 | 23.9 | 600 | < 1000 |
| COc1cc2c(cc1OCCCN1CCN(CCCN3C(=O)c4cccc5cccc(c45)C3=O)CC1)N=C[C@@H]1CCCN1C2=O |  |  |  |  |  | 12.9 |  |  |
| COc1cc2c(cc1OCCCCN1CCN(CCCCN3C(=O)c4cccc5cccc(c45)C3=O)CC1)N=C[C@@H]1CCCN1C2=O |  |  |  |  |  | 20.8 |  |  |
| COc1cc2c(cc1O)N=C[C@@H]1CCCN1C2=O |  |  |  |  |  | 0.7 |  |  |
